Measured values from ChEMBL document CHEMBL1777764, “Synthesis and evaluation of 1-(1H-indol-3-yl)ethanamine derivatives as new antibacterial agents” (Bioorg Med Chem, 2011).
≈ marks a conversion by molar mass, not a printed value.

Assays:
Type in all cases: functional
Staphylococcus aureus [1] = experiment: Antibacterial activity against Staphylococcus aureus ATCC 25923 after 18 hrs by broth microdilution method; conditions: ATCC 25923, 18 h
Procedure, shortened: (§1)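 MIC by broth microdilution per ISO 20776-1:2006 and CLSI M07-A8. Inoculum 10^6 cfu/ml in Mueller-Hinton broth with compound serially diluted, final concentrations 2 to 128 ug/ml, duplicate rows, no-drug growth control. Incubation 18 h at 37 °C. MIC taken as lowest concentration giving complete inhibition of visible growth. Each compound tested at least twice.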

Staphylococcus aureus [2] = experiment: Antibacterial activity against Staphylococcus aureus ATCC 29213 after 18 hrs by broth microdilution method; conditions: ATCC 29213, 18 h; procedure, shortened: as §1
Staphylococcus aureus [3] = experiment: Antibacterial activity against Staphylococcus aureus ATCC 9144 after 18 hrs by broth microdilution method; conditions: ATCC 9144, 18 h; procedure, shortened: as §1
Staphylococcus aureus [4] = experiment: Antibacterial activity against Staphylococcus aureus ATCC 6538 after 18 hrs by broth microdilution method; conditions: ATCC 6538, 18 h; procedure, shortened: as §1
Staphylococcus aureus [5] = experiment: Antibacterial activity against Staphylococcus aureus CIP 65.6 after 18 hrs by broth microdilution method; conditions: CIP 65.6, 18 h; procedure, shortened: as §1
Staphylococcus aureus [6] = experiment: Antibacterial activity against Staphylococcus aureus CIP 103428 after 18 hrs by broth microdilution method; conditions: CIP 103428, 18 h; procedure, shortened: as §1
Staphylococcus aureus [7] = experiment: Antibacterial activity against methicillin-resistant Staphylococcus aureus CIP 65.25 after 18 hrs by broth microdilution method; conditions: CIP 65.25, 18 h
Procedure, shortened: (§2)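 Broth microdilution following ISO 20776-1:2006 and CLSI M07-A8, in Mueller-Hinton broth. Inoculum was 10^6 cfu/ml, with compound serial dilutions spanning 2 to 128 ug/ml and a compound-free growth control well. Plates were incubated 18 h at 37 °C. MIC was the lowest concentration giving complete inhibition of visible growth. Each compound was tested at least twice.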

Staphylococcus aureus [8] = experiment: Antibacterial activity against methicillin-resistant Staphylococcus aureus ATCC 33592 after 18 hrs by broth microdilution method; conditions: ATCC 33592, 18 h; procedure, shortened: as §2
Staphylococcus aureus [9] = experiment: Antibacterial activity against vancomycin intermediate Staphylococcus aureus […] after 18 hrs by broth microdilution method; procedure, shortened: as §2
[10] = system: Staphylococcus epidermidis; experiment: Antibacterial activity against Staphylococcus epidermidis ATCC 12228 after 18 hrs by broth microdilution method; conditions: ATCC 12228, 18 h; procedure, shortened: as §1
[11] = system: Staphylococcus epidermidis; experiment: Antibacterial activity against Staphylococcus epidermidis CIP 81.55 after 18 hrs by broth microdilution method; conditions: CIP 81.55, 18 h; procedure, shortened: as §1
[12] = system: Staphylococcus epidermidis; experiment: Antibacterial activity against Staphylococcus epidermidis CIP 103627 after 18 hrs by broth microdilution method; conditions: CIP 103627, 18 h; procedure, shortened: as §1
Streptococcus pneumoniae [13] = experiment: Antibacterial activity against Streptococcus pneumoniae ATCC 49619 after 18 hrs by broth microdilution method; conditions: ATCC 49619, 18 h
Procedure, shortened: (§3)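 MIC by broth microdilution per ISO 20776-1:2006 and CLSI M07-A8. Inoculum 10^6 cfu/ml in Mueller-Hinton broth […]. Compound serially diluted, final 2 to 128 ug/ml, duplicate rows, no-drug growth control. Read after 18 h at 37 °C as lowest concentration fully inhibiting visible growth. At least two experiments.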

Streptococcus pneumoniae [14] = experiment: Antibacterial activity against Streptococcus pneumoniae ATCC 6303 after 18 hrs by broth microdilution method; conditions: ATCC 6303, 18 h; procedure, shortened: as §3

MIC (Staphylococcus aureus [1]) [mg/L]	MIC (Staphylococcus aureus [2]) [mg/L]	MIC (Staphylococcus aureus [3]) [mg/L]	MIC (Staphylococcus aureus [4]) [mg/L]	MIC (Staphylococcus aureus [5]) [mg/L]	MIC (Staphylococcus aureus [6]) [mg/L]	MIC [10] [mg/L]	MIC [11] [mg/L]	MIC [12] [mg/L]	SMILES	MIC (Staphylococcus aureus [7]) [mg/L]	MIC (Staphylococcus aureus [8]) [mg/L]	MIC (Staphylococcus aureus [9]) [mg/L]	MIC (Streptococcus pneumoniae [13]) [mg/L]	MIC (Streptococcus pneumoniae [14]) [mg/L]
32 (≈ 76.7 µM)	32 (≈ 76.7 µM)	32 (≈ 76.7 µM)	32 (≈ 76.7 µM)	32 (≈ 76.7 µM)	32 (≈ 76.7 µM)	64 (≈ 153 µM)	64 (≈ 153 µM)	64 (≈ 153 µM)	CC(C)(C)OC(=O)NCC(NO)c1c[nH]c2ccc(I)cc12 (configuration not stated)					
32 (≈ 86.4 µM)	32 (≈ 86.4 µM)	32 (≈ 86.4 µM)	32 (≈ 86.4 µM)	32 (≈ 86.4 µM)	32 (≈ 86.4 µM)	64 (≈ 173 µM)	64 (≈ 173 µM)	64 (≈ 173 µM)	CC(C)(C)OC(=O)NCC(NO)c1c[nH]c2ccc(Br)cc12 (configuration not stated)					
> 128	> 128	> 128	> 128	> 128	> 128	> 128	> 128	> 128	CC(C)(C)OC(=O)NCC(NO)c1c[nH]c2ccccc12 (configuration not stated)					
64 (≈ 196 µM)	64 (≈ 196 µM)	64 (≈ 196 µM)	64 (≈ 196 µM)	64 (≈ 196 µM)	64 (≈ 196 µM)	64 (≈ 196 µM)	64 (≈ 196 µM)	64 (≈ 196 µM)	CC(C)(C)OC(=O)NCC(NO)c1c[nH]c2ccc(Cl)cc12 (configuration not stated)					
128 (≈ 346 µM)	128 (≈ 346 µM)	128 (≈ 346 µM)	128 (≈ 346 µM)	128 (≈ 346 µM)	128 (≈ 346 µM)	128 (≈ 346 µM)	128 (≈ 346 µM)	128 (≈ 346 µM)	CC(C)(C)OC(=O)NCC(NO)c1c[nH]c2cccc(Br)c12 (configuration not stated)					
128 (≈ 481 µM)	128 (≈ 481 µM)	128 (≈ 481 µM)	128 (≈ 481 µM)	128 (≈ 481 µM)	128 (≈ 481 µM)	64 (≈ 240 µM)	64 (≈ 240 µM)	64 (≈ 240 µM)	CC(c1c[nH]c2ccccc12)N(O)Cc1ccccc1 (configuration not stated)					

Continued, molecule first:

SMILES	MIC (Staphylococcus aureus [1]) [mg/L]	MIC (Staphylococcus aureus [2]) [mg/L]	MIC (Staphylococcus aureus [3]) [mg/L]	MIC (Staphylococcus aureus [4]) [mg/L]	MIC (Staphylococcus aureus [5]) [mg/L]	MIC (Staphylococcus aureus [6]) [mg/L]	MIC [10] [mg/L]	MIC [11] [mg/L]	MIC [12] [mg/L]	MIC (Staphylococcus aureus [7]) [mg/L]	MIC (Staphylococcus aureus [8]) [mg/L]	MIC (Staphylococcus aureus [9]) [mg/L]	MIC (Streptococcus pneumoniae [13]) [mg/L]	MIC (Streptococcus pneumoniae [14]) [mg/L]
CC(C)CC(c1c[nH]c2ccc(I)cc12)N(O)Cc1ccccc1 (configuration not stated)	> 128	> 128	> 128	> 128	> 128	> 128	> 128	> 128	> 128	> 128	> 128	> 128	> 128	> 128
CC(C)CC(c1c[nH]c2ccc(F)cc12)N(O)Cc1ccccc1 (configuration not stated)	64 (≈ 196 µM)	64 (≈ 196 µM)	64 (≈ 196 µM)	64 (≈ 196 µM)	64 (≈ 196 µM)	64 (≈ 196 µM)	64 (≈ 196 µM)	64 (≈ 196 µM)	64 (≈ 196 µM)	128 (≈ 392 µM)	128 (≈ 392 µM)	128 (≈ 392 µM)	128 (≈ 392 µM)	128 (≈ 392 µM)
CC(C)CC(c1c[nH]c2ccc(Br)cc12)N(O)Cc1ccccc1 (configuration not stated)	> 128	> 128	> 128	> 128	> 128	> 128	> 128	> 128	> 128	> 128	> 128	> 128	> 128	> 128
CC(C)(C)OC(=O)NCC(NO)c1c[nH]c2cc(Cl)ccc12 (configuration not stated)	128 (≈ 393 µM)	128 (≈ 393 µM)	128 (≈ 393 µM)	128 (≈ 393 µM)	128 (≈ 393 µM)	128 (≈ 393 µM)	> 128	> 128	> 128					
CC(C)(C)OC(=O)NCC(c1c[nH]c2cc(F)ccc12)N(O)Cc1ccccc1 (configuration not stated)	> 128	> 128	> 128	> 128	> 128	> 128	> 128	> 128	> 128	> 128	> 128	> 128	> 128	> 128
CC(c1c[nH]c2ccc(F)cc12)N(O)Cc1ccccc1 (configuration not stated)	> 128	> 128	> 128	> 128	> 128	> 128	> 128	> 128	> 128	> 128	> 128	> 128	> 128	> 128
CC(C)(C)OC(=O)NCC(c1c[nH]c2ccccc12)N(O)Cc1ccccc1 (configuration not stated)	> 128	> 128	> 128	> 128	> 128	> 128	> 128	> 128	> 128	> 128	> 128	> 128	> 128	> 128
